Assay results: ChEMBL document CHEMBL5034012, “Procainamide-SAHA Fused Inhibitors of hHDAC6 Tackle Multidrug-Resistant Malaria Parasites” (J Med Chem, 2021)
The source made the active and inactive calls. The rule behind the calls is not given here.

Columns and labels:
HL-60 [1] = assay: cells; type: functional, cell-based; settings: Homo sapiens, HL-60, 72 h
[2] = Inhibition of Plasmodium falciparum NF54 HDAC using extract measured after 60 mins by fluorescence assay
Plasmodium falciparum [3] = assay: Antiplasmodial activity against synchronized ring stage Plasmodium falciparum 3D7 assessed as parasite reduction over one cycle upto 48 hrs at 10 times IC50 concentration; type: functional; settings: time hrs <=48
Outline: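 3D7 culture of mostly rings exposed to drug for 6, 24, 48, 72 or 96h. Then washed, serially diluted 1/3 in fresh RBC and grown 3 weeks. Growth read by SYBR-green I. Number of wells with growth used to back-calculate viable parasites at each time point and derive growth parameters. One experiment, run in duplicate.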

Plasmodium falciparum [4] = assay: Antiplasmodial activity against Plasmodium falciparum 3D7 assessed as DNA damage in trophozoite stage measured upto 72 hrs using Geimsa stain based parasite reduction rate assay; type: functional, organism-based; settings: time hrs <=72
[5] = Microsomal stability in rat liver microsomes assessed as parent compound remaining after 1 hrs; type: ADME, Microsome; settings: read-out: Stability
[6] = Microsomal stability in human liver microsomes assessed as parent compound remaining after 1 hrs; type: ADME, Microsome; settings: read-out: Stability
[7] = Stability in rat plasma assessed as parent compound remaining after 2 hrs; type: ADME, cell-free; settings: read-out: Stability
[8] = Stability in human plasma assessed as parent compound remaining after 2 hrs; type: ADME, cell-free; settings: read-out: Stability
Plasmodium berghei [9] = assay: Antimalarial activity against Plasmodium berghei infected in C57BL/6 mouse cerebral malaria model infected with assessed as growth reduction at 20 mg/kg, ip bid measured after 4 days; type: functional, organism-based; settings: time 4.0 day
Outline: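 Female C57BL/6 mice, 6 weeks old, infected i.p. with 10⁵ iRBC of GFP-expressing P. berghei ANKA. Treatment began 2h post-infection: i.p. 20mg/kg twice daily for 4 days, vehicle controls alongside; chloroquine 25mg/kg daily as positive control. Hydrochloride salt used. Parasitemia read daily by flow cytometry of 200,000 RBCs and confirmed on Giemsa smears. Mortality followed for 10 days. Single experiment, 5 mice per group.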

Plasmodium berghei [10] = assay: Antimalarial activity against Plasmodium berghei infected in C57BL/6 mouse cerebral malaria model infected with assessed as increase in mouse survival days at 20 mg/kg, ip bid; type: functional, organism-based
Outline: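 Female C57BL/6 mice, 6 weeks old, infected i.p. with 10⁵ iRBC of GFP-expressing P. berghei ANKA. Dosing i.p. started 2h post-infection and ran 4 days: hydrochloride salt at 20mg/kg twice daily, vehicle control, or chloroquine 25mg/kg daily. Parasitemia measured daily by flow cytometry of 200,000 RBCs and confirmed by Giemsa smears. Parasitemia and mortality followed 10 days; n=5 mice/group, single experiment.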

Plasmodium falciparum [11] = assay: Antiplasmodial activity against Plasmodium falciparum late stage IV-V gametocytes assessed as reduction in number of exflagellation centers in at 1 to 10 uM treated for 72 hrs; type: functional, organism-based; settings: dose 1-10 µM
Outline: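 Synchronous gametocytes induced; asexual forms removed with N-acetyl glucosamine for 5 days. Day-9 stage IV-V gametocytes, about 1% gametocytemia at 2% hematocrit, treated 72h at 10, 5, 1 or 0.5 µM against 0.1% DMSO. Then washed and recultured with daily medium changes. […], pelleted cells mixed 1:1 with human serum. Exflagellation centers counted over ≥10 fields at 40× within one hour. Two independent experiments; one-way ANOVA.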

HL-60 [12] = assay: Cytotoxicity against human HL-60 cells assessed as inhibition of cell proliferation at 32 uM measured after 72 hrs by ATPlite assay; type: functional
Outline: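 Cells exposed to compound for 72h; viability read by ATPlite. DMSO control. Technical triplicates, at least two biological replicates. IC50 interpolated from the curves.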

Plasmodium falciparum [13] = assay: Inhibition of Plasmodium falciparum DNMT activity using nuclear extract assessed as DNA methylation at 32 uM
Outline: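 P. falciparum nuclear extracts tested at 32 µM compound, or the equivalent DMSO. DNA methylation activity normalized to the DMSO sample. Triplicates in two independent experiments.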

[14] = biological target: DNA (cytosine-5)-methyltransferase 3A (Homo sapiens) (UniProt Q9Y6K1); assay: Inhibition of human DNMT3A methylation
Plasmodium falciparum [15] = assay: Inhibition of Plasmodium falciparum HDAC activity using nuclear extract assessed as inhibition of acetylation at 1 to 10 uM; settings: dose 1-10 µM
Outline: (§1)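 P. falciparum protein extract (3x10⁻³mg) incubated with compound and 43 µM Tosyl-Gly-Pro-Lys(Ac)-AMC. Buffer: 25mM Tris-HCl pH 8, 140mM NaCl, 3mM KCl, 1mM MgCl₂. Run 45 min at 37°C, then trypsin 15min at RT, then ethanol. Fluorescence read at ex 380/em 460nm. Normalized to DMSO. Duplicates in ≥2 independent experiments.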

[16] = biological target: Histone deacetylase (Homo sapiens) (UniProt Q13547+O15379+Q9UBN7+Q92769+Q9UQL6+Q8WUI4+Q9BY41+Q96DB2+P56524+Q9UKV0+Q969S8); assay: Inhibition of human HDAC activity using nuclear extract of HeLa cells assessed as inhibition of acetylation; type: tissue-based
Outline: as §1, with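 “HeLa nuclear” for “P. falciparum protein”, “trypsin (1mg/mL)” for “trypsin”, “AMC fluorescence” for “Fluorescence”, “Background subtracted; data normalized” for “Normalized”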

Plasmodium falciparum [17] = assay: Antiplasmodial activity against synchronized Plasmodium falciparum NF54 assessed as effect on ring stage parasite growth in intraerythrocytic development cycle at 3 times IC50 concentration measured upto 48 hrs of cell cycle by SYBR Green 1 assay; type: functional, organism-based; settings: time hrs <=48
Plasmodium falciparum [18] = assay: Antiplasmodial activity against synchronized Plasmodium falciparum NF54 assessed as effect on ring stage parasite growth in intraerythrocytic development cycle at 10 times IC50 concentration incubated upto 48 hrs measured after 72 hrs of post synchronization by SYBR Green 1 assay; type: functional, organism-based; settings: time hrs <=48
Plasmodium falciparum [19] = assay: Antiplasmodial activity against Plasmodium falciparum NF54 assessed as reduction in growth in intraerythrocytic development cycle at 3 to 10 times of IC50 concentration incubated for 24 to 36 hrs measured after 72 hrs of post synchronization by SYBR Green 1 assay; type: functional; set-up: scale not given: the % may be the effect or the level left; settings: time 24-36 hrs
Plasmodium falciparum [20] = assay: Antiplasmodial activity against Plasmodium falciparum NF54 assessed as reduction in growth in intraerythrocytic development cycle at 3 times of IC50 concentration incubated for 6 hrs measured after 72 hrs of post synchronization […]; type: functional, organism-based
Outline: (§2)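 NF54 asexual parasites tightly synchronized to 0–3hpi. Exposed for 6h at 3× or 10× IC50, starting at 0, 6, 12, 18, 24, 30, 36 or 42hpi. Cells then pelleted, washed in RPMI and returned to culture. Parasitemia counted at 72h post-synchronization on Giemsa-stained thin smears. Survival expressed relative to DMSO. Three independent experiments, one well per condition.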

Plasmodium falciparum [21] = assay: Antiplasmodial activity against Plasmodium falciparum NF54 assessed as reduction in growth in intraerythrocytic development cycle at 10 times of IC50 concentration incubated for 6 hrs measured after 72 hrs of post synchronization […]; type: functional, organism-based
Outline: as §2

DNA (cytosine-5)-methyltransferase 3A (Homo sapiens), sequence (Q9Y6K1 whole entry, looked up): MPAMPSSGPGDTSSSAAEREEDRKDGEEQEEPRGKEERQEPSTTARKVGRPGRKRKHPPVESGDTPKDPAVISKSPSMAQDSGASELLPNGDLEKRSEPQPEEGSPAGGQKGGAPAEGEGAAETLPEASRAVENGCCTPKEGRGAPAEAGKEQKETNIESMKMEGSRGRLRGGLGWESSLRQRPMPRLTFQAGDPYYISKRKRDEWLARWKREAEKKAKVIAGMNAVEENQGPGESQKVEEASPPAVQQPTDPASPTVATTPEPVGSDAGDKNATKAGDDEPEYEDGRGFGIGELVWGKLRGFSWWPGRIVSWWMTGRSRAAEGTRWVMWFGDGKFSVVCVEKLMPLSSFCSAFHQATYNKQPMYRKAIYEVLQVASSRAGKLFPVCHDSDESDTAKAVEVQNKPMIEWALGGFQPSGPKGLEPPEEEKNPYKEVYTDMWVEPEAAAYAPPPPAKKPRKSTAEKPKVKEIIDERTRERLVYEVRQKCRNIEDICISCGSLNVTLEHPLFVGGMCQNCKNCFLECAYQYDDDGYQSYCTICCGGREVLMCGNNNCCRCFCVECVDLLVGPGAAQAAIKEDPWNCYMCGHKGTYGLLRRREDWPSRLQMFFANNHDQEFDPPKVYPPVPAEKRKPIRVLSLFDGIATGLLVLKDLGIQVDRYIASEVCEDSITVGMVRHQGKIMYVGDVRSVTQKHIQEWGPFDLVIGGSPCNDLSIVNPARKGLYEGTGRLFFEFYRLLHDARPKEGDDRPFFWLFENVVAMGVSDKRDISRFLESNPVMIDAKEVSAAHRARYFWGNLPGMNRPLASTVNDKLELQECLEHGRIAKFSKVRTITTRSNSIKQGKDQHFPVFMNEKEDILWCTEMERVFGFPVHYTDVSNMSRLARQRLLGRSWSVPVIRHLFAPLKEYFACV

## O=C(CCCCCCC(=O)Nc1ccc(C(=O)NC2CCNCC2)cc1)NO
HL-60 [1]
  IC50: 100 µM
[2]
  IC50: 480 nM
Plasmodium falciparum [3]
  log(activity): 4.22
Plasmodium falciparum [4]
  Activity: Active
[5]
  remaining at 1 h: 100%
[6]
  remaining at 1 h: 100%
[7]
  remaining at 2 h: 85%
[8]
  remaining at 2 h: 85%
Plasmodium berghei [9]
  Activity: Active
Plasmodium berghei [10]
  Survival: Active
Plasmodium falciparum [11]
  Activity: Active

## CCN(CC)CCNC(=O)c1ccc(NC(=O)CCCCCCC(=O)NO)cc1
HL-60 [12]
  inhibition at 32 µM: 65%
[2]
  IC50: 380 nM
Plasmodium falciparum [13]
  Activity: inactive
[14]
  inhibition: inactive
Plasmodium falciparum [15]
  Activity: Active
[16]
  inhibition: Active
Plasmodium falciparum [17]
  Activity: inactive
Plasmodium falciparum [18]
  Activity: inactive
Plasmodium falciparum [19]
  Activity: <=85%
Plasmodium falciparum [20]
  Activity: inactive
Plasmodium falciparum [21]
  Activity: inactive
Plasmodium falciparum [3]
  log(activity): 3.8
Plasmodium falciparum [4]
  Activity: Active
Plasmodium falciparum [11]
  Activity: Active
